Experiments:
[1] = test system: Canis familiaris; assay: Ex vivo TXA2 ([…]) antagonist activity was determined for U-46,619 induced aggregation (dose ratio) after 24 hr of oral dosing (1 mg/kg) in the dog; assay type: functional, Canis lupus familiaris
Summary of the method: (§1)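 Dogs (n = 4) dosed orally, blood sampled at 2, 5, 8 and 24 h. Platelet-rich plasma aggregated with U46619 plus a predetermined threshold ADP concentration (about 0.4–1.2 × 10^-6 M), compared before vs after dosing to give a U46619 dose ratio. ">" marks the maximum achievable ratio at top U46619 (1 × 10^-4 M).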

[2] = test system: Canis familiaris; assay: Ex vivo TXA2 ([…]) antagonist activity was determined for U-46,619 induced aggregation (dose ratio) after 24 hr of oral dosing (3 mg/kg) in the dog; assay type: functional, Canis lupus familiaris; summary of the method: as §1
[3] = test system: Canis familiaris; assay: Ex vivo TXA2 ([…]) antagonist activity was determined for U-46,619 induced aggregation (dose ratio) after 2 hr of oral dosing (10 mg/kg) in the dog; assay type: functional, Canis lupus familiaris; summary of the method: as §1
[4] = test system: Canis familiaris; assay: Ex vivo TXA2 ([…]) antagonist activity was determined for U-46,619 induced aggregation (dose ratio) after 2 hr of oral dosing (1 mg/kg) in the dog; assay type: functional, Canis lupus familiaris; summary of the method: as §1
[5] = test system: Canis familiaris; assay: Ex vivo TXA2 ([…]) antagonist activity was determined for U-46,619 induced aggregation (dose ratio) after 5 hr of oral dosing (10 mg/kg) in the dog; assay type: functional, Canis lupus familiaris; summary of the method: as §1
[6] = test system: Canis familiaris; assay: Ex vivo TXA2 ([…]) antagonist activity was determined for U-46,619 induced aggregation (dose ratio) after 5 hr of oral dosing (3 mg/kg) in the dog; assay type: functional, Canis lupus familiaris; summary of the method: as §1
[7] = test system: Canis familiaris; assay: Ex vivo TXA2 ([…]) antagonist activity was determined for U-46,619 induced aggregation (dose ratio) after 8 hr of oral dosing (10 mg/kg) in the dog; assay type: functional, Canis lupus familiaris; summary of the method: as §1
[8] = test system: Canis familiaris; assay: Ex vivo TXA2 ([…]) antagonist activity was determined for U-46,619 induced aggregation (dose ratio) after 8 hr of oral dosing (1 mg/kg) in the dog; assay type: functional, Canis lupus familiaris; summary of the method: as §1
[9] = test system: Canis familiaris; assay: Ex vivo TXA2 ([…]) antagonist activity was determined for U-46,619 induced aggregation (dose ratio) after 8 hr of oral dosing (3 mg/kg) in the dog; assay type: functional, Canis lupus familiaris; summary of the method: as §1
[10] = species on record: Homo sapiens; assay: In vitro inhibition of U-46,619-induced aggregation of unwashed human platelets.; assay type: functional
Summary of the method: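 Citrated (3.2%) human venous blood spun at 200g for 10 min. Platelet-rich plasma aggregated with U46619 with or without several antagonist concentrations.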

[11] = test system: Rattus norvegicus; assay: Ex vivo […] (TXA2 synthase) inhibitory activity after 1 hr of oral dosing (5 mg/kg) in the rat; assay type: functional
Summary of the method: (§2)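 Rats (n = 6) gavaged, anesthetized, aortic blood taken at 1, 3 or 5 h after dosing. A blood aliquot was challenged with collagen and TXB2 measured by radioimmunoassay; expressed as % inhibition of TXA2 synthase (±SEM).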

[12] = test system: Rattus norvegicus; assay: Ex vivo […] (TXA2 synthase) inhibitory activity after 3 hr of oral dosing (10 mg/kg) in the rat; assay type: functional; summary of the method: as §2
[13] = test system: Rattus norvegicus; assay: Ex vivo […] (TXA2 synthase) inhibitory activity after 3 hr of oral dosing (3 mg/kg) in the rat; assay type: functional; summary of the method: as §2
[14] = test system: Rattus norvegicus; assay: Ex vivo […] (TXA2 synthase) inhibitory activity after 3 hr of oral dosing (5 mg/kg) in the rat; assay type: functional
Summary of the method: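 Conscious rats (n = 6) were gavaged with compound, then anesthetized, and blood was drawn from the abdominal aorta at 1, 3 and 5 h after dosing. A blood aliquot was stimulated with collagen and the TXB2 formed was measured by radioimmunoassay. Results are expressed as % inhibition of TXA2 synthase activity (±SEM).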

[15] = test system: Rattus norvegicus; assay: Ex vivo […] (TXA2 synthase) inhibitory activity after 5 hr of oral dosing (10 mg/kg) in the rat; assay type: functional; summary of the method: as §2
[16] = test system: Rattus norvegicus; assay: Ex vivo […] (TXA2 synthase) inhibitory activity after 5 hr of oral dosing (3 mg/kg) in the rat; assay type: functional; summary of the method: as §2
[17] = test system: Rattus norvegicus; assay: Ex vivo […] (TXA2 synthase) inhibitory activity after 5 hr of oral dosing (5 mg/kg) in the rat; assay type: functional; summary of the method: as §2
[18] = test system: Rattus norvegicus; assay: Ex vivo […] (TXA2 synthase) inhibitory activity after 1 hr of oral dosing (3 mg/kg) in the rat; assay type: functional; summary of the method: as §2
[19] = test system: Rattus norvegicus; assay: Ex vivo TXA2 ([…]) antagonist activity was determined for U-46,619 induced aggregation (dose ratio) after 5 hr of oral dosing (5 mg/kg) in the rat; assay type: functional
Summary of the method: (§3)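 Conscious rats (n = 6) dosed by oral gavage, then anesthetized and bled from the abdominal aorta at 1, 3 or 5 h. Platelet-rich plasma aggregated with U46619 before and after dosing to give a U46619 dose ratio. ">" values mark the maximum dose ratio achievable at the top U46619 concentration (1 × 10^-4 M).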

[20] = test system: Rattus norvegicus; assay: Ex vivo TXA2 ([…]) antagonist activity was determined for U-46,619 induced aggregation (dose ratio) after 1 hr of oral dosing (10 mg/kg) in the rat; assay type: functional; summary of the method: as §3
[21] = test system: Rattus norvegicus; assay: Ex vivo TXA2 ([…]) antagonist activity was determined for U-46,619 induced aggregation (dose ratio) after 1 hr of oral dosing (1 mg/kg) in the rat; assay type: functional; summary of the method: as §3
[22] = test system: Rattus norvegicus; assay: Ex vivo TXA2 ([…]) antagonist activity was determined for U-46,619 induced aggregation (dose ratio) after 1 hr of oral dosing (3 mg/kg) in the rat; assay type: functional; summary of the method: as §3
[23] = test system: Rattus norvegicus; assay: Ex vivo TXA2 ([…]) antagonist activity was determined for U-46,619 induced aggregation (dose ratio) after 1 hr of oral dosing (5 mg/kg) in the rat; assay type: functional; summary of the method: as §3
[24] = test system: Rattus norvegicus; assay: Ex vivo TXA2 ([…]) antagonist activity was determined for U-46,619 induced aggregation (dose ratio) after 3 hr of oral dosing (10 mg/kg) in the rat; assay type: functional; summary of the method: as §3
[25] = test system: Rattus norvegicus; assay: Ex vivo TXA2 ([…]) antagonist activity was determined for U-46,619 induced aggregation (dose ratio) after 3 hr of oral dosing (1 mg/kg) in the rat; assay type: functional; summary of the method: as §3
[26] = test system: Rattus norvegicus; assay: Ex vivo TXA2 ([…]) antagonist activity was determined for U-46,619 induced aggregation (dose ratio) after 3 hr of oral dosing (3 mg/kg) in the rat; assay type: functional; summary of the method: as §3
[27] = molecular target: T1, Prostacyclin synthase (Homo sapiens, UniProt Q16647); assay: In vitro inhibition of Prostaglandin I2 synthase in cultured human endothelial cells
T1 sequence (Q16647 whole entry): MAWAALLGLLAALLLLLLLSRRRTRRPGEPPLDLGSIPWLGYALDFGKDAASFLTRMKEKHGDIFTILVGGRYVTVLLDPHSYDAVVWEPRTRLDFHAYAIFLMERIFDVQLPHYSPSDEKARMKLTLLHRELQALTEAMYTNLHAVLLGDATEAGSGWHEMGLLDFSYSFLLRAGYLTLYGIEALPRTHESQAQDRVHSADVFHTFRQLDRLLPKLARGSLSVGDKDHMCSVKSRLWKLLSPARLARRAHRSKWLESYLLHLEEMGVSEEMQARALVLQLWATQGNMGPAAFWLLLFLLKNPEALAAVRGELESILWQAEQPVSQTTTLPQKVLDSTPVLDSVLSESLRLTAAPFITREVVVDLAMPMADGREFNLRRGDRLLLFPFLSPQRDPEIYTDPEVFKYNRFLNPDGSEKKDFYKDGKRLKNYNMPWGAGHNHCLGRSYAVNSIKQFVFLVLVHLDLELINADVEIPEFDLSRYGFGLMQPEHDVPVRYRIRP

Q: Which results are given for `Cc1ccc(OC(C)(C)C2OCC(C/C=C\CCC(=O)O)C(c3cccnc3)O2)c([N+](=O)[O-])c1` (stereo in doubt; 7x)?
A: Antagonist activity [1]: >1.4; Antagonist activity [2]: >281; Antagonist activity [3]: >522; Antagonist activity [4]: >506; Antagonist activity [5]: >522; Antagonist activity [6]: >321; Antagonist activity [7]: >522; Antagonist activity [8]: >506; Antagonist activity [9]: >321; pA2 [10]: 8.43; Inhibition [11]: 92.9%; Inhibition [12]: 93.9%; Inhibition [13]: 82.5%; Inhibition [14]: 89.2%; Inhibition [15]: 89%; Inhibition [16]: 68.3%; Inhibition [17]: 79.3%; Inhibition [18]: 90.8%; Antagonist activity [19]: >47; Antagonist activity [20]: >113; Antagonist activity [21]: >21; Antagonist activity [22]: >34; Antagonist activity [23]: >60; Antagonist activity [24]: >71; Antagonist activity [25]: >27; Antagonist activity [26]: >23; IC50 [27]: 28 µM

— ChEMBL document CHEMBL1128245, “Dual-acting thromboxane receptor antagonist/synthase inhibitors: synthesis and biological properties of [2-substituted-4-(3-pyridyl)-1,3-dioxan-5-yl] alkenoic acids” (J Med Chem, 1995)
